Published values collected from several papers.
Each line is one published result; the experiments were not run side by side.
Target: Calcium/calmodulin-dependent protein kinase type 1 (CAMK1, Homo sapiens, UniProt Q14012)

SMILES | observed | technique | tested at | remaining binding [%]
CN(C)c1nccc(-c2cnc3ncccn23)n1 | binding | – | 1 µM | 68
O=C(NC[C@@H]1[C@H]2CN(C(=O)OCc3cc(C(F)(F)F)cc(C(F)(F)F)c3)C[C@@H]12)c1ccc2[nH]nnc2c1 | cell-free assay | competition with immobilised ligand | 1 µM | 77
O=C(c1ccc(Nc2ncc(Cl)c(-c3cc4ccccc4s3)n2)cc1)N1CCC(N2CCCC2)CC1 | binding | competition with immobilised ligand | 1 µM | 58
N[C@H]1CCN(c2nccc(-c3cnn4ncccc34)n2)C1 | binding | – | 1 µM | 88
COc1ccc2c(c1)O[C@H](c1ccc(OC)c(OC)c1)C[C@@H]2NC(=O)C1(c2ccc3c(c2)OC(F)(F)O3)CC1 | cell-free assay | competition with immobilised ligand | 1 µM | 100
C[C@@H]1CCN(c2nccc(-c3cnn4ncccc34)n2)C1 | binding | – | 1 µM | 87
COc1cnc(Nc2cccc(S(N)(=O)=O)c2)nc1N1CCN(c2ccccc2)C(=O)C1 | binding | competition with immobilised ligand | 1 µM | 100
CO[C@H]1CC[C@H](CNc2ccc(S(=O)(=O)NC(=O)c3ccc(N4CCN(CC5=C(c6ccc(Cl)cc6)CC(C)(C)CC5)CC4)cc3Oc3cnc4[nH]ccc4c3)cc2[N+](=O)[O-])CC1 | cell-free assay | competition with immobilised ligand | 1 µM | 88
O=C(c1ccc(Nc2nccc(-c3cc4ccccc4s3)n2)cc1)N1CCC(N2CCCC2)CC1 | binding | competition with immobilised ligand | 1 µM | 71
F[C@@H]1CCN(c2nccc(-c3cnn4ncccc34)n2)C1 | binding | – | 1 µM | 100
C[C@H](c1ccc(F)cc1)N(Cc1cccc(C(=O)O)c1)C(=O)c1cnc2ccccc2c1 | cell-free assay | competition with immobilised ligand | 1 µM | 100
c1cncc(-c2cccc(Nc3nccc(NC4CCCCC4)n3)c2)c1 | binding | competition with immobilised ligand | 10 µM | 53
CC1=C(C#N)C(c2ccc3c(c2)c(NC(=O)c2ccccc2C)nn3C)C(C#N)=C(C)N1 | cell-free assay | competition with immobilised ligand | 1 µM | 98
Cc1cnc(Nc2ccc(C(=O)N3CCC(N4CCCC4)CC3)cc2)nc1-c1cc2ccccc2s1 | binding | competition with immobilised ligand | 1 µM | 30
O=C(Nc1c[nH]nc1C(=O)NC1CCNCC1)c1cc(F)cc(F)c1 | binding | competition with immobilised ligand | 1 µM | 74
CN([C@@H]1CCc2c(CC(=O)O)c3ccccc3n2C1)S(=O)(=O)c1ccc(F)cc1 | cell-free assay | competition with immobilised ligand | 1 µM | 100
C=CC(=O)N1CCC(C(=O)NCC(=O)N2CCN(c3nc(-c4cnc(N)nc4C(F)F)nc(N4CCOCC4)n3)CC2)CC1 | binding | competition with immobilised ligand | 1 µM | 86
CN(C)c1ncc(F)c(-c2cnn3ncccc23)n1 | binding | – | 1 µM | 86
C[C@@H](c1ccc(-n2cnc3c(N)ncnc32)cc1)N1CCc2nn(C)c(Cc3ccccc3)c2C1=O | binding | competition with immobilised ligand | 0.1 µM | 89
c1cnn2ncc(-c3ccnc(N4CCC45COC5)n3)c2c1 | binding | – | 1 µM | 80
CNC(=O)[C@@H]1CC[C@@H](n2c(-c3ccc4cnccc4c3)nc3ccc(C(=O)NCc4cccc(C(N)=O)c4)cc32)C1 | binding | competition with immobilised ligand | 1 µM | 99
